Series [1] concerns the target T1, Receptor-interacting serine/threonine-protein kinase 2 (Homo sapiens, UniProt O43353). Description: Displacement of fluorescein labeled ATP probe from His/GST-tagged RIPK2 (unknown origin) incubated for 60 mins by HTRF assay. (Time-resolved FRET reads energy transfer from a long-lived donor to a nearby acceptor.)
The nature of series [2]: Selectivity index, ratio of IC50 for displacement of fluorescein labeled ATP probe from His/GST-tagged RIPK1 (unknown origin) incubated for 60 mins by HTRF assay to IC50 for displacement of fluorescein labeled ATP probe from His/GST-tagged c-Met (unknown origin) incubated for 60 mins by HTRF assay. To be noted: human, 1 h.
The species named for series [3] is Homo sapiens. Description: Selectivity index, ratio of IC50 for displacement of fluorescein labeled ATP probe from His/GST-tagged c-Met (unknown origin) incubated for 60 mins by HTRF assay to IC50 for displacement of fluorescein labeled ATP probe from full length His/GST-tagged RIPK3 (unknown origin) incubated for 60 mins by HTRF assay.
The target in series [4] is Hepatocyte growth factor receptor (Homo sapiens, UniProt P08581). The experiment in a line: Displacement of fluorescein labeled ATP probe from His/GST-tagged c-Met (unknown origin) incubated for 60 mins by HTRF assay.
Chain of Hepatocyte growth factor receptor (P08581 whole entry): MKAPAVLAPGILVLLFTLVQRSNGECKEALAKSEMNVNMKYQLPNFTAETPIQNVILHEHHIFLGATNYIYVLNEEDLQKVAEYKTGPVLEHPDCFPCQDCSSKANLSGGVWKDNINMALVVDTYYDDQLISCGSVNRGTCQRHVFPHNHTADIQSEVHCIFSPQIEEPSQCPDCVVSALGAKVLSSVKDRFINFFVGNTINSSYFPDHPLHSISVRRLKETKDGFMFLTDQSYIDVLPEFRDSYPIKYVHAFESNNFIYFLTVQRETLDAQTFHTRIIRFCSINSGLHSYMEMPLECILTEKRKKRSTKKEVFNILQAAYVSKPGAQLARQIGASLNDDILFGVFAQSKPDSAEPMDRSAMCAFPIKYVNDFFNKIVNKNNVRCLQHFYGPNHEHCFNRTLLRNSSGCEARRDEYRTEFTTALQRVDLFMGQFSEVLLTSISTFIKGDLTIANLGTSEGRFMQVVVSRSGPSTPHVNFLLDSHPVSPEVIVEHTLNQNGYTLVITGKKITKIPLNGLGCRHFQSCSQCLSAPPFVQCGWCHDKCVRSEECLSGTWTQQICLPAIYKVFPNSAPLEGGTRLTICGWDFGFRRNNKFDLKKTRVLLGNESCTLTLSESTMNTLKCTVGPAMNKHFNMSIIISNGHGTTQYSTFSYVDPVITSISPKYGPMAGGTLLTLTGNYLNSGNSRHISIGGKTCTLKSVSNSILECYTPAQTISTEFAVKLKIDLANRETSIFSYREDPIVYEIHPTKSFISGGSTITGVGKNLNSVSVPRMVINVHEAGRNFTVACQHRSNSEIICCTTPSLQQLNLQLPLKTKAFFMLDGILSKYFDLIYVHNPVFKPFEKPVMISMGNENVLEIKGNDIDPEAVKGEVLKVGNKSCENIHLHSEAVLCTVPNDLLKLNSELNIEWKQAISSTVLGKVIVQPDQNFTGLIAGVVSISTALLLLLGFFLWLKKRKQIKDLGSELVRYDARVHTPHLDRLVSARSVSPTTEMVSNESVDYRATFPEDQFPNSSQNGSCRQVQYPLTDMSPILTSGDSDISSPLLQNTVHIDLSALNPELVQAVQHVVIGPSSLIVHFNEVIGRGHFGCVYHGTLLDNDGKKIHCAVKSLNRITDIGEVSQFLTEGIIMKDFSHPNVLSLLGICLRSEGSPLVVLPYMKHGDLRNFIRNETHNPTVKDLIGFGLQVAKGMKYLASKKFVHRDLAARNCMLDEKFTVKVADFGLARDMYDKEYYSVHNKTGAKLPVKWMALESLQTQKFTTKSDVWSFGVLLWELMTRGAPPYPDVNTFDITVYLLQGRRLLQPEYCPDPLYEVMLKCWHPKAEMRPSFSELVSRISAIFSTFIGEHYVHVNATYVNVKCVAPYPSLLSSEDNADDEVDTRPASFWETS
The target in series [5] is T2, Receptor-interacting serine/threonine-protein kinase 1 (Homo sapiens, UniProt Q13546).
T2 sequence (Q13546 whole entry): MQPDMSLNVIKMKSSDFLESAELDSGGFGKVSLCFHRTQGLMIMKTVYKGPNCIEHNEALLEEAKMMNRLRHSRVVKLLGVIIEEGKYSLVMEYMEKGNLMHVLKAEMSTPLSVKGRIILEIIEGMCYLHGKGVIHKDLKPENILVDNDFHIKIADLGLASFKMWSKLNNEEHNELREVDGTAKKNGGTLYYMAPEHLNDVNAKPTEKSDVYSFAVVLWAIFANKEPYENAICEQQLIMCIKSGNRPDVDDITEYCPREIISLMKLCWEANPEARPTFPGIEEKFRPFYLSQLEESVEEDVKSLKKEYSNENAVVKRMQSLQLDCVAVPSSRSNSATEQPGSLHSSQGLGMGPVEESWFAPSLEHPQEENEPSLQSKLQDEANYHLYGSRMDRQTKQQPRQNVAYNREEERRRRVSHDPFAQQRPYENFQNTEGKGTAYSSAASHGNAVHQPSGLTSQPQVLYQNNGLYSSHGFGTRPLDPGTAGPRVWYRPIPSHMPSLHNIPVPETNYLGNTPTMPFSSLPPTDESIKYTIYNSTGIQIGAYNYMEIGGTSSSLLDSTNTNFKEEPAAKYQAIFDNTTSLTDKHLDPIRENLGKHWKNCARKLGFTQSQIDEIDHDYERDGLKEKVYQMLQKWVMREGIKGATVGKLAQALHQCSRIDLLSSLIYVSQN
Description: Displacement of fluorescein labeled ATP probe from full length His/GST-tagged RIPK1 (unknown origin) incubated for 60 mins by HTRF assay.

A short description of series [6]: Selectivity index, ratio of IC50 for displacement of fluorescein labeled ATP probe from His/GST-tagged RIPK2 (unknown origin) incubated for 60 mins by HTRF assay to IC50 for displacement of fluorescein labeled ATP probe from His/GST-tagged c-Met (unknown origin) incubated for 60 mins by HTRF assay. To be noted: human, 1 h.
The target of series [7] is T3, Receptor-interacting serine/threonine-protein kinase 3 (Homo sapiens, UniProt Q9Y572). Description: Displacement of fluorescein labeled ATP probe from full length His/GST-tagged RIPK3 (unknown origin) incubated for 60 mins by HTRF assay.
Target sequence in this assay (Q9Y572 whole entry): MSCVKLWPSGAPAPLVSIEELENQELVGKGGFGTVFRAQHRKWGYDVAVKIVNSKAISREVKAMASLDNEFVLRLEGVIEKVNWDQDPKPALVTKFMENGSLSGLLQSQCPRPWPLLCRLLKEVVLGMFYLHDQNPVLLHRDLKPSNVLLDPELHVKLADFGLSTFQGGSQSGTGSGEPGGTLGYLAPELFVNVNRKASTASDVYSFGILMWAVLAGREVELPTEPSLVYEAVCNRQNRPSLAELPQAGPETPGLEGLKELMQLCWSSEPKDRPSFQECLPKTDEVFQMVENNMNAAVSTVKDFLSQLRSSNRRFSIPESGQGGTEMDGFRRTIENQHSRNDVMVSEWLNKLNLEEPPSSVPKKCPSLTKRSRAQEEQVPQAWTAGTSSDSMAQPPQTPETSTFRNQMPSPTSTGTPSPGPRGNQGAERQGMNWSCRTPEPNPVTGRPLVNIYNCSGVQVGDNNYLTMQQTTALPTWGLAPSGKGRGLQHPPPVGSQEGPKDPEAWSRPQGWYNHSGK
Series [8] concerns the target T2, Receptor-interacting serine/threonine-protein kinase 1. Description: Displacement of fluorescein labeled ATP probe from His/GST-tagged RIPK1 (unknown origin) incubated for 60 mins by HTRF assay.
Series [9] addresses T1, Receptor-interacting serine/threonine-protein kinase 2. The experiment in a line: Displacement of fluorescein labeled probe from full length human GST-tagged RIPK2 expressed in Sf9 cells incubated for 60 mins by HTRF assay.
For series [10], the target named is T3, Receptor-interacting serine/threonine-protein kinase 3. Description: Displacement of fluorescein labeled probe from full length human GST-tagged RIPK3 expressed in Sf9 cells incubated for 60 mins by HTRF assay.
Target sequence in this assay (Q9Y572 whole entry): as above
For series [11], the target named is T2, Receptor-interacting serine/threonine-protein kinase 1. The experiment in a line: Displacement of fluorescein labeled probe from full length human GST-tagged RIPK1 expressed in Sf9 cells incubated for 60 mins by HTRF assay.
In series [12] the target is T3, Receptor-interacting serine/threonine-protein kinase 3. Description: Time dependent inhibition of full length His/GST-tagged RIPK3 (unknown origin) measured every 5 mins for 60 mins in presence of fluorescein labeled probe by HTRF assay relative to control. To be noted: 1 h.
Target sequence in this assay (Q9Y572 whole entry, looked up): as the sequence (Q9Y572 whole entry) above
Series [13] shares this target. Description: Time dependent inhibition of full length His/GST-tagged RIPK3 (unknown origin) measured every 5 mins for 60 mins in presence of fluorescein labeled probe by HTRF assay relative to control. Put shortly: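 Active full-length RIPK3 was preformed as a complex with the fluorescent probe and antibody. Inhibitor was then added as an 11-point concentration-response series, with HTRF read at 5 and 60 min. Time dependency was scored as the fold shift in IC50 between the two reads; ≥5-fold flagged possible slow binding.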
Target sequence in this assay (Q9Y572 whole entry, looked up): as the sequence (Q9Y572 whole entry) above

Series [14] has the same target. The experiment in a line: Time dependent inhibition of full length His/GST-tagged RIPK3 (unknown origin) measured every 5 mins for 60 mins in presence of fluorescein labeled probe by HTRF assay relative to control. To be noted: 1 h. The source holds these as a separate data set.
Target sequence in this assay (Q9Y572 whole entry, looked up): as the sequence (Q9Y572 whole entry) above
Series [15] is filed under the species Homo sapiens. The experiment in a line: Selectivity index, ratio of IC50 for displacement of fluorescein labeled ATP probe from His/GST-tagged RIPK1 (unknown origin) incubated for 60 mins by HTRF assay to IC50 for displacement of fluorescein labeled ATP probe from full length His/GST-tagged RIPK3 (unknown origin) incubated for 60 mins by HTRF assay.
The target of series [16] is Mitogen-activated protein kinase 14 (Homo sapiens, UniProt Q16539). The experiment in a line: Binding affinity to p38alpha (unknown origin). It counts as ADME.
Chain of Mitogen-activated protein kinase 14 (Q16539 whole entry): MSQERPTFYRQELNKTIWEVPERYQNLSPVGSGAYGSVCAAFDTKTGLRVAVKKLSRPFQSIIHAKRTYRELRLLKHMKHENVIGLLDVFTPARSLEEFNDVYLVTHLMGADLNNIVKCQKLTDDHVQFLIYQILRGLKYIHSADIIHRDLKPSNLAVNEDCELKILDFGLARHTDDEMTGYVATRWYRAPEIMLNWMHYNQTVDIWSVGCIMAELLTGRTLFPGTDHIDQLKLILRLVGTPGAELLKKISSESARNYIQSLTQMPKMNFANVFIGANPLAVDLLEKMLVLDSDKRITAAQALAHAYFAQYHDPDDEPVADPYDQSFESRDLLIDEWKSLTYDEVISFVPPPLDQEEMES

T1 sequence (O43353 whole entry): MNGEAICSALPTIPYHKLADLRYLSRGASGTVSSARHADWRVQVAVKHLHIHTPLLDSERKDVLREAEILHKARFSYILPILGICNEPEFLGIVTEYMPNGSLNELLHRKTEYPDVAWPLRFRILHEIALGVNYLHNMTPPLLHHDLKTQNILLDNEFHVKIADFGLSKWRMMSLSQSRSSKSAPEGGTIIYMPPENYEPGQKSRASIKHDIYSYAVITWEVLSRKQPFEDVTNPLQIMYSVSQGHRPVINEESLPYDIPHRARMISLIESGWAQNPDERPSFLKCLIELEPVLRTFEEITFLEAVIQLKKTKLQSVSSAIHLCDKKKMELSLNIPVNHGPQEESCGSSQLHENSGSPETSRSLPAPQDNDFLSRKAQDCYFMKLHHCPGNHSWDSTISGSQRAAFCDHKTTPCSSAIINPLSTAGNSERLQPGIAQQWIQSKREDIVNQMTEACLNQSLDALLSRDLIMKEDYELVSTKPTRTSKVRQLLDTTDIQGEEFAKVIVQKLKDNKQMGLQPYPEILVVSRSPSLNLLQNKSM

With `Cc1c(NC(=O)c2cccn(-c3ccc(F)cc3)c2=O)ccc(Oc2ccncc2)c1C`, the 50% inhibitory concentration (IC50) is over 15 µM in series [1], over 1.5 µM in series [4], over 15 µM in series [5] and 0.18 µM in series [7]. Further, the “Ratio IC50” value (in series [2]; in the series listed under Homo sapiens [3]; in series [6]) was over 10 each time.

Take `O=C(Nc1ccc(Oc2ccncc2)c(F)c1)c1cccn(-c2ccc(F)cc2)c1=O`: the IC50 in [1] was over 15 µM; in series [8] it was over 15 µM; in series [4] it was 0.018 µM; in series [7], 0.4 µM.

For the compound `Nc1ccc(C#Cc2c(Oc3ccc(NC(=O)c4cccn(-c5ccc(F)cc5)c4=O)cc3F)ccnc2N)nc1`, the values for the IC50 in series [9], in [10] and in series [11] were 2.4 µM, 0.0003 µM and 0.31 µM, respectively. The “fold change (FC)” value in [12], in series [13] and in series [14] was 6 each time.

With `O=C(Nc1ccc(Oc2ccnc3[nH]ccc23)c(F)c1)c1cccn(-c2ccc(F)cc2)c1=O`, the concentration for half-maximal inhibition (IC50) was over 15 µM in [1], 1.5 µM in [8] and 0.18 µM in series [7].

Consider `Cc1ccc(COC(=O)Nc2cc(-c3cc4c([nH]3)CCNC4=O)ccn2)cc1`, for which the IC50 in [9] is 0.05 µM; in series [10] it was 0.27 µM; in series [11], 17 µM. Moreover, in series [14], the “fold change (FC)” value is 2.

Turning to `O=C(Nc1ccc(Oc2ccncc2)c(F)c1)c1cccc(-c2ccc(F)cc2)c1`, the IC50 is over 15 µM in series [1], over 15 µM in [8], 4.5 µM in series [4] and over 15 µM in series [7].

As to `O=C(Nc1ccc(Oc2ccnc(NC(=O)C3CC3)c2)c(F)c1)c1cccn(-c2ccc(F)cc2)c1=O`, the IC50 in series [1] worked out at 1.8 µM; in [8] it was 0.18 µM; in series [4], 0.0025 µM; in series [7] it was 0.0029 µM. Besides, in the series listed under Homo sapiens [15], the Ratio IC50 was determined as 38.

Take `Cc1cc(NC(=O)c2cccn(-c3ccc(F)cc3)c2=O)ccc1Oc1ccnc(NC(=O)C2CC2)c1`: the IC50 in series [1] amounted to 0.68 µM; in [8] it was 0.2 µM; in series [4], 0.0063 µM; in series [7], 0.008 µM.

As to `Cc1c(NC(=O)c2cccn(-c3ccc(F)cc3)c2=O)ccc(Oc2ccnc(NC(=O)C3CC3)c2)c1C`, the IC50 was over 10 µM in series [1], 5.5 µM in series [8], 1.1 µM in [4] and 0.091 µM in [7]. Further, the Ratio IC50 in the series filed under Homo sapiens [3] came out at 100.

On to `CC#Cc1c(Oc2ccc(NC(=O)c3cccn(-c4ccc(F)cc4)c3=O)cc2F)ccnc1N`, for which the concentration for half-maximal inhibition (IC50) in series [1] worked out at 3 µM; in [5], 0.6 µM; in series [7] it was 0.016 µM.

Regarding `Cc1cc(NC(=O)c2cccn(-c3ccc(F)cc3)c2=O)cc(C)c1Oc1ccnc(NC(=O)C2CC2)c1`, the IC50 in series [1] was 3.1 µM; in series [8], 11 µM; in series [4] it was 0.3 µM; in series [7], 0.088 µM.

For `Cc1cc(NC(=O)c2cccn(-c3ccc(F)cc3)c2=O)cc(C)c1Oc1ccncc1`, the half-maximal inhibitory concentration (IC50) in [1] is 13 µM; in [8], over 15 µM; in series [4] it was 0.5 µM; in series [7] it was 0.32 µM.

`O=C(Nc1ccc(Oc2ccncc2)c2ccccc12)c1cccn(-c2ccc(F)cc2)c1=O`: the IC50 in [1] is over 15 µM; in series [8], over 15 µM; in series [4], 12 µM; in [7] it was 0.05 µM. Besides, the outcome in [16] was Active.

One may read the IC50 as the midpoint of a concentration-inhibition curve.

Source of the values: ChEMBL document CHEMBL4342476, “Identification of RIPK3 Type II Inhibitors Using High-Throughput Mechanistic Studies in Hit Triage” (ACS Med Chem Lett, 2020).
